This note sets out measurements from ChEMBL document CHEMBL1155937, “Substituted 3-((Z)-2-(4-nitrophenyl)-2-(1H-tetrazol-5-yl) vinyl)-4H-chromen-4-ones as novel anti-MRSA agents: synthesis, SAR, and in-vitro assessment” (Bioorg Med Chem Lett, 2008).

Values after ≈ are worked out from the molar mass of the structure shown.

A short description of data set [1]: pKa of the compound. Type of data set: physicochemical.
The next data set deals with Escherichia coli. Put plainly: Antibacterial activity against Escherichia coli ATCC 25922 after 24 hrs by twofold serial dilution method. Type of data set: functional. Conditions: ATCC 25922, 24 h. A digest of the protocol:
(§1)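 CLSI agar-dilution MIC on Mueller Hinton agar with serial twofold drug dilutions. About 10⁴ CFU applied per spot by multipoint inoculator. Incubated at 35 °C and growth scored at 24 h. DMSO served as solvent control. S. aureus ATCC 29213 was the QC strain. Twofold differences were confirmed by a third repetition, and the more frequent result was reported.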

The test system of data set [2] is Staphylococcus aureus. In words: Antibacterial activity against methicillin-sensitive Staphylococcus aureus ATCC 13709 Smith after 24 hrs by twofold serial dilution method. Type of data set: functional. The essentials:
as §1

Another data set relates to Streptococcus pneumoniae. Put plainly: Antibacterial activity against Streptococcus pneumoniae ATCC 49619 after 24 hrs by twofold serial dilution method. Type of data set: functional. The note with it: ATCC 49619, 24 h. The essentials:
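About 10⁴ CFU applied per spot. Incubated at 35 °C in 5% CO₂ and growth scored at 24 h. DMSO served as solvent control. Twofold differences were confirmed by a third repetition.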

Data set [3] concerns Staphylococcus aureus. In words: Antibacterial activity against methicillin-resistant Staphylococcus aureus 032 after 24 hrs by twofold serial dilution method. The class given is functional. A digest of the protocol: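 Agar dilution MIC per CLSI on Mueller Hinton agar with serial twofold drug dilutions. About 10⁴ CFU applied per spot with a multipoint inoculator, incubated at 35 °C, and growth scored at 24 h. DMSO served as solvent control. Twofold discrepancies were confirmed by a third repetition, and the more frequent value was reported.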

The test system of the next data set is Enterococcus faecalis. In words: Antibacterial activity against Enterococcus faecalis ATCC 29212 after 24 hrs by twofold serial dilution method. The class given is functional. The note with it: ATCC 29212, 24 h. A digest of the protocol:
as §1

Usually pKa stands for the pH at which an ionisable group is half protonated. Lower therefore signals a stronger acid or weaker base. The molecule `O=c1c(-c2nnn[nH]2)coc2ccccc12` gave a pKa in data set [1] of 5.85.

The MIC is the lowest concentration found to suppress growth. Lower therefore signals a more susceptible organism. Take `O=c1c(/C=C(/c2ccc([N+](=O)[O-])cc2)c2nnn[nH]2)coc2ccc(Br)cc12`: the MIC against Escherichia coli, with Staphylococcus aureus [2], in the data set with Streptococcus pneumoniae, with Staphylococcus aureus [3] and in the data set on Enterococcus faecalis was above 32 µg/mL each time.

Take `Cc1cc2occ(/C=C(/c3ccc([N+](=O)[O-])cc3)c3nnn[nH]3)c(=O)c2cc1Cl`: the MIC against Escherichia coli is above 32 µg/mL; against Staphylococcus aureus [2], 16 µg/mL (≈ 39 µM); in the data set with Streptococcus pneumoniae it was 16 µg/mL (≈ 39 µM); against Staphylococcus aureus [3] it was 4 µg/mL (≈ 9.76 µM); with Enterococcus faecalis, 16 µg/mL (≈ 39 µM).

With `O=c1c(/C=C(/c2ccc([N+](=O)[O-])cc2)c2nnn[nH]2)coc2ccc(Cl)cc12`, the MIC against Escherichia coli, in the data set with Staphylococcus aureus [2], with Streptococcus pneumoniae, against Staphylococcus aureus [3] and against Enterococcus faecalis was above 32 µg/mL throughout.

Consider `Cc1cc(C)c2occ(/C=C(/c3ccc([N+](=O)[O-])cc3)c3nnn[nH]3)c(=O)c2c1`, for which the MIC with Escherichia coli was above 32 µg/mL; in the data set on Staphylococcus aureus [2] it was 8 µg/mL (≈ 20.5 µM); with Streptococcus pneumoniae, 16 µg/mL (≈ 41.1 µM); against Staphylococcus aureus [3] it was 2 µg/mL (≈ 5.14 µM); in the data set with Enterococcus faecalis it was 16 µg/mL (≈ 41.1 µM).

With `O=c1c(/C=C(/c2ccc([N+](=O)[O-])cc2)c2nnn[nH]2)coc2c(Cl)cc(Cl)cc12`, the MIC was above 32 µg/mL against Escherichia coli; 16 µg/mL (≈ 37.2 µM) in the data set on Staphylococcus aureus [2]; 1 µg/mL (≈ 2.32 µM) against Streptococcus pneumoniae; 2 µg/mL (≈ 4.65 µM) in the data set on Staphylococcus aureus [3]; 8 µg/mL (≈ 18.6 µM) in the data set with Enterococcus faecalis.

Consider `Cc1ccc2occ(/C=C(/c3ccc([N+](=O)[O-])cc3)c3nnn[nH]3)c(=O)c2c1`, for which the MIC in the data set on Escherichia coli is above 32 µg/mL; against Staphylococcus aureus [2] it was 8 µg/mL (≈ 21.3 µM); against Streptococcus pneumoniae, above 32 µg/mL; in the data set on Staphylococcus aureus [3], above 32 µg/mL; with Enterococcus faecalis, above 32 µg/mL.

For the molecule `O=c1c(/C=C(/c2ccc([N+](=O)[O-])cc2)c2nnn[nH]2)coc2ccc(F)cc12`, the MIC with Escherichia coli is above 32 µg/mL; in the data set with Staphylococcus aureus [2], 8 µg/mL (≈ 21.1 µM); in the data set with Streptococcus pneumoniae, 0.5 µg/mL (≈ 1.32 µM); in the data set with Staphylococcus aureus [3] it was 0.5 µg/mL (≈ 1.32 µM); in the data set on Enterococcus faecalis, 4 µg/mL (≈ 10.5 µM).

As for `CC1(C)S[C@@H]2[C@H](NC(=O)[C@H](N)c3ccccc3)C(=O)N2[C@H]1C(=O)O` [AMPICILLIN], the minimal inhibitory concentration (MIC) against Escherichia coli was above 32 µg/mL; in the data set on Staphylococcus aureus [2] it was 0.25 µg/mL (≈ 0.715 µM); in the data set with Streptococcus pneumoniae, 0.06 µg/mL (≈ 0.172 µM); against Staphylococcus aureus [3] it was above 32 µg/mL; in the data set with Enterococcus faecalis it was 0.5 µg/mL (≈ 1.43 µM).

With `O=C(O)c1cn(C2CC2)c2cc(N3CCNCC3)c(F)cc2c1=O` [CIPROFLOXACIN], the MIC in the data set with Escherichia coli is above 32 µg/mL; in the data set with Staphylococcus aureus [2] it was 0.12 µg/mL (≈ 0.362 µM); in the data set with Streptococcus pneumoniae it was 2 µg/mL (≈ 6.04 µM); in the data set on Staphylococcus aureus [3], above 32 µg/mL; in the data set on Enterococcus faecalis, 0.5 µg/mL (≈ 1.51 µM).

For `CC[C@H]1OC(=O)[C@H](C)[C@@H](O[C@H]2C[C@@](C)(OC)[C@@H](O)[C@H](C)O2)[C@H](C)[C@@H](O[C@@H]2O[C@H](C)C[C@H](N(C)C)[C@H]2O)[C@](C)(O)C[C@@H](C)C(=O)[C@H](C)[C@@H](O)[C@]1(C)O` [ERYTHROMYCIN], the MIC is above 32 µg/mL in the data set with Escherichia coli; 0.5 µg/mL (≈ 0.681 µM) in the data set with Staphylococcus aureus [2]; 0.12 µg/mL (≈ 0.164 µM) in the data set with Streptococcus pneumoniae; above 32 µg/mL against Staphylococcus aureus [3]; 2 µg/mL (≈ 2.73 µM) with Enterococcus faecalis.
